Here are results for one compound from ChEMBL document CHEMBL4138188, “Eurycomalactone Inhibits Expression of Endothelial Adhesion Molecules at a Post-Transcriptional Level” (J Nat Prod, 2017).

Active and inactive are the calls of the source. The rule behind the calls is not given here.

The species entered for series [1] is Homo sapiens. The experiment in a line: Inhibition of de novo protein synthesis in HUVECtert at 2 to 5 uM after 30 mins by Click-iT OPP/Alexa fluor 488 picolyl azide reagent based flow cytometry. The series is classed as functional. The gist of the method:
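HUVECtert (1 × 10^6 cells in tubes) exposed 30 min to agent (2 or 5 μM; cycloheximide 1−35 μM) or vehicle, then 20 μM OPP 30 min; fixed, permeabilised, Alexa 488 click-labelled in Tris buffer pH 7.4; FL-1 flow cytometry relative to control; n = 3, one-way ANOVA/Dunnett.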

The species named for series [2] is Homo sapiens. The experiment in a line: Cytotoxicity against TNFalpha-stimulated HUVECtert assessed as reduction in cell viability incubated for 30 mins followed by TNFalpha stimulation measured after 17.5 hrs by resazurin dye based fluorescence assay. The series is classed as functional. The gist of the method: (§1)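 HUVECtert (passage ≤15) seeded on gelatin-coated wells, grown 48 h, then exposed to test agent or 0.1% DMSO vehicle, with or without TNFα; digitonin 100 μg/mL as positive control. After 18 h, supernatant removed, cells washed, then 2 h with 10 μg/mL resazurin in PBS; metabolic conversion read relative to vehicle.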

The species entered for series [3] is Homo sapiens. In words: Cytotoxicity against HUVECtert assessed as reduction in cell viability after 18 hrs by resazurin dye based fluorescence assay. The class given is functional. The gist of the method:
as §1
(Alamar Blue is a resazurin reagent that responds to reducing activity.)

For series [4], the species on record is Homo sapiens. The experiment in a line: Inhibition of NF-kappaB in HUVECtert assessed as reduction in cyclin D1 mRNA expression level at 2 uM measured up to 240 mins by qRT-PCR analysis. The gist of the method: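 HUVECtert incubated without TNFα with 2 μM agent, 1 μM cycloheximide or 0.1% DMSO for 0.5−4 h; cyclin D1 mRNA by qRT-PCR, 2−ΔΔCt analysis.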
Series [5] addresses Transcription factor p65 (Homo sapiens) (UniProt Q04206). In words: Inhibition of NF-kappaB p65 binding to DNA consensus in TNFalpha-stimulated HUVECtert at 2 uM pretreated for 30 mins followed by TNFalpha stimulation measured after 1 hr […].
For series [6], the species on record is Homo sapiens. The experiment in a line: Reduction in cyclin D1 level in HUVECtert at 2 uM by Western blot analysis. The series is classed as functional. The note with it: TDE = time-dependent effect. The gist of the method:
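HUVECtert treated with 1 μM cycloheximide, 2 μM agent, vehicle, or left untreated for a time course; cyclin D1 or survivin by Western blot, actin loading control; means ± SD of three blots, one-way ANOVA/Dunnett versus untreated.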
On the technique in general: A western blot detects proteins with antibodies after separation by electrophoresis.

Series [7] in a line: (§2) Inhibition of NF-kappaB in HUVECtert assessed as reduction in TNFalpha-induced VCAM-1 expression level pretreated for 30 mins followed by TNFalpha stimulation measured after 18 hrs by flow cytometry. More on the design: species or system Homo sapiens. The gist of the method: (§3)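 FITC-antibody surface staining, flow cytometry; expression relative to TNFα-stimulated control. Parthenolide 10 μM as positive control; means ± SD, n = 3, one-way ANOVA/Dunnett versus vehicle.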
A general note: A flow cytometer gives signals particle by particle.

For series [8], the species on record is Homo sapiens. The series is described as §2. The gist of the method:
as §3

A short description of series [9]: Effect on basal ICAM-1 expression level in HUVECtert at 0.5 to 10 uM incubated for 30 mins by flow cytometry. The note with it: human, 0.5 h. The class given is ADME. The gist of the method: (§4)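 Unstimulated HUVECtert treated with 0.5−10 μM test agent without TNFα; surface VCAM-1, ICAM-1 or E-selectin stained with FITC-labelled antibodies and read by flow cytometry.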

Series [10] is filed under the species Homo sapiens. The experiment in a line: Inhibition of NF-kappaB in HUVECtert assessed as reduction in TNFalpha-induced ICAM-1 mRNA expression level at 0.5 to 5 uM pretreated for 30 mins followed by TNFalpha stimulation measured after 4 hrs by qRT-PCR analysis.
Series [11] in a line: (§5) Inhibition of NF-kappaB in HUVECtert assessed as reduction in TNFalpha-induced ICAM-1 expression level pretreated for 30 mins followed by TNFalpha stimulation measured after 18 hrs by flow cytometry. The arrangement: species or system Homo sapiens. The gist of the method:
as §3

The species entered for series [12] is Homo sapiens. Described as §5. The gist of the method:
as §3

A short description of series [13]: Effect on basal E-selectin expression level in HUVECtert at 0.5 to 10 uM incubated for 30 mins by flow cytometry. The class given is ADME. The note with it: human, 0.5 h. The gist of the method:
as §4

The target in series [14] is Transcription factor p65 (Homo sapiens) (UniProt Q04206). In words: Inhibition of TNFalpha-stimulated NF-kappaB p65 nuclear translocation in HUVECtert nuclear extracts at 2 uM pretreated for 30 mins followed by TNFalpha stimulation measured after 1 hr by Western blot method. The gist of the method:
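Cells grown 48 h, pretreated 30 min with 2 μM or 0.1% DMSO, then TNFα 10 ng/mL for 1 h. Hypotonic NP40 lysis gave cytosol; nuclei extracted in 420 mM NaCl HEPES buffer pH 7.5. Nuclear p65 by Western blot, lamin loading control, tubulin/lamin verifying fractions; n = 3.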

Series [15] concerns the target T1, Inhibitor of nuclear factor kappa-B kinase subunit alpha (Homo sapiens) (UniProt O15111).
T1 sequence (whole entry): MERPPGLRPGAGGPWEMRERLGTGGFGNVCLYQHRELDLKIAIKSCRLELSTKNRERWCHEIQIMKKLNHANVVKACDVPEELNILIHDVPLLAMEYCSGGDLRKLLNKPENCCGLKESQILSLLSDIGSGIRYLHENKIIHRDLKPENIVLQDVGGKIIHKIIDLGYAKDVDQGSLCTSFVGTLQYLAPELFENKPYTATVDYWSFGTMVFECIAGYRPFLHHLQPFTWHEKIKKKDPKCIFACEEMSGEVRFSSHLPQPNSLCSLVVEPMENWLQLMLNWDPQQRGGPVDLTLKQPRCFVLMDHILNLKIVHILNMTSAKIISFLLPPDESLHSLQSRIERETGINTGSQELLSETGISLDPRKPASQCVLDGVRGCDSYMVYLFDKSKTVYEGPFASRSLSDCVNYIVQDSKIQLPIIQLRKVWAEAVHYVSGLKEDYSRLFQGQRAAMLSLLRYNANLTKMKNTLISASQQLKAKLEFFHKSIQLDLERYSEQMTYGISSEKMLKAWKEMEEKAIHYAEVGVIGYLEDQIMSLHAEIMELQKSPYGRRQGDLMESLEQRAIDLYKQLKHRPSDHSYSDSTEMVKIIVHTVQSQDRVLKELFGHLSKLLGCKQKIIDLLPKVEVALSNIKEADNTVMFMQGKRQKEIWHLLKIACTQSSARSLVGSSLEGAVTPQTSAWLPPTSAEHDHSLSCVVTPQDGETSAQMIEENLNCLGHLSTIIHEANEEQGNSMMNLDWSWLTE
The experiment in a line: Inhibition of IKKalpha phosphorylation level in TNFalpha-stimulated HUVECtert at 2 uM pretreated for 30 mins followed by TNFalpha stimulation measured after 5 to 15 mins by Western blot analysis. The gist of the method:
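HUVECtert on gelatin-coated dishes pretreated with 2 μM agent or 0.1% DMSO, then TNFα 10 ng/mL; p-IKKα/β, p-IκBα and total IκBα immunoblotted at 5 or 15 min post-stimulation, actin loading control; means ± SD, n = 3, one-way ANOVA/Dunnett.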

Series [16] is described as follows: Effect on basal VCAM-1 expression level in HUVECtert at 0.5 to 10 uM incubated for 30 mins by flow cytometry. The note with it: human, 0.5 h. The series is classed as ADME. The gist of the method: as §4

Sequence of Transcription factor p65 (Homo sapiens) (Q04206 whole entry): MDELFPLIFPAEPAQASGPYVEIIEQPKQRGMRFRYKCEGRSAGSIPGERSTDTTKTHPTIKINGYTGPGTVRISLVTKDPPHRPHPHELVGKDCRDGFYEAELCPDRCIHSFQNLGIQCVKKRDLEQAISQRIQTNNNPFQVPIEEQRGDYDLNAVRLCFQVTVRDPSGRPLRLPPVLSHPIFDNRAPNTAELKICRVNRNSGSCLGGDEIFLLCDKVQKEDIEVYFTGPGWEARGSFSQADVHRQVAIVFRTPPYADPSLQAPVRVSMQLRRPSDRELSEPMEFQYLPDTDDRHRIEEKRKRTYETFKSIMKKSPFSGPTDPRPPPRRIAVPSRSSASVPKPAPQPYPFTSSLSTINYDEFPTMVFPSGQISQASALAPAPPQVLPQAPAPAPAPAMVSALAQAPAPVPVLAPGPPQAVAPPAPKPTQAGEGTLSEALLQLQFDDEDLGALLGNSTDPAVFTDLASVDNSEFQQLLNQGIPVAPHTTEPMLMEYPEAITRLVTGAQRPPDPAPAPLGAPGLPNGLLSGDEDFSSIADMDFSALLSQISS

As a reminder, the IC50 is the concentration that inhibits the measured activity by half. Take `CC1=CC(=O)[C@@H](O)[C@@]2(C)[C@H]1CC(=O)[C@@]1(C)[C@H]3C(=O)O[C@H]([C@@H]3C)[C@H](O)[C@@H]12` [EURYCOMALACTONE]: in series [1], the inhibition entry was “Active”. Further, the result in series [2] and in series [3] was inactive. The inhibition result in series [4], in series [5], in series [10], in series [14] and in series [15] was “inactive” in each case. The Activity entry in series [6] was “Tde”; in [9] it was “Non-Toxic”; in series [13], “Non-Toxic”; in [16], “Non-Toxic”. The values for the IC50 in series [7] and in [11] were 0.54 µM and 0.58 µM, respectively. In addition, the inhibition entry in series [8] and in [12] was “Dose-dependent effect” in each case.
